The values below come from ChEMBL document CHEMBL1926583, “Synthesis and inhibitory activity of thymidine analogues targeting Mycobacterium tuberculosis thymidine monophosphate kinase” (Bioorg Med Chem, 2011).

Experiment [1] has as its target T1, Thymidylate kinase (Mycobacterium tuberculosis, UniProt P9WKE1).
T1 sequence (P9WKE1 whole entry): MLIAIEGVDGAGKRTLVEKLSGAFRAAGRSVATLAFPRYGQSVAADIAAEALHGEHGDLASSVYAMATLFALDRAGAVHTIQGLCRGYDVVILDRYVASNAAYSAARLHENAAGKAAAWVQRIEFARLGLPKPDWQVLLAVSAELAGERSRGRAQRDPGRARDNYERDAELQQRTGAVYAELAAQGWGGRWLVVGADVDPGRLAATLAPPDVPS
The experiment can be described thus: Competitive inhibition of Mycobacterium tuberculosis TMPK by Lineweaver-Burk analysis. In a few lines:
(§1)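 Coupled spectrophotometric assay at 334 nm (NADH oxidation via pyruvate kinase/lactate dehydrogenase/NDP kinase). Buffer 50 mM Tris-HCl pH 7.4, 50 mM KCl, 2 mM MgCl2, 0.2 mM NADH, 1 mM phosphoenolpyruvate. ATP 0.5 mM and dTMP 0.05 mM held fixed; analogue 0.003–1.5 mM.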

The target of experiment [2] is T2, Thymidylate kinase (Homo sapiens, UniProt P23919).
T2 sequence (P23919 whole entry): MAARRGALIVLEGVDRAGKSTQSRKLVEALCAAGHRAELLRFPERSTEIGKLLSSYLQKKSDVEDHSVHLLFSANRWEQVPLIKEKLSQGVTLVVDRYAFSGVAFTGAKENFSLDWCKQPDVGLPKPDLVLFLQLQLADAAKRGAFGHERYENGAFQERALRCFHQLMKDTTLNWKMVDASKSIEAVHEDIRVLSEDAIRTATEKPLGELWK
The experiment is described as follows: Competitive inhibition of human TMPK by Lineweaver-Burk analysis. In a few lines: as §1

The nature of experiment [3]: Selectivity index, ratio of Ki for human TMPK to Ki for Mycobacterium tuberculosis TMPK.
The target in experiment [4] is T3, Thymidylate kinase (Homo sapiens) (UniProt P23919).
T3 sequence (whole entry): T2 sequence (P23919 whole entry)
The experiment is described as follows: Competitive inhibition of human TMPK at 1 mM by Lineweaver-Burk analysis. In outline:
as §1

For experiment [5], the target named is T4, Thymidylate kinase (Mycobacterium tuberculosis) (UniProt P9WKE1).
T4 sequence (whole entry): T1 sequence (P9WKE1 whole entry)
The experiment can be described thus: Competitive inhibition of Mycobacterium tuberculosis TMPK at 0.05 mM by Lineweaver-Burk analysis. In a few lines:
as §1

The nature of experiment [6]: Antimycobacterial activity against Mycobacterium bovis BCG 1173P2 after 8 days by resazurin reduction assay. In kind it is functional, Mycobacterium bovis BCG str. Pasteur 1173P2. As to conditions: Mycobacterium tuberculosis variant bovis BCG, 192 h. In a few lines: (§2)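 M. bovis BCG 1173P2 grown in 7H9 Middlebrook broth with 0.2% glycerol and 0.5% Tween-80. Compounds tested as serial 2-fold dilutions, with bacteria at 10^5 per mL. Incubated at 37 °C in humidified normal air for 8 days. Resazurin 0.01% (wt/vol) then added, followed by overnight incubation at 37 °C. Growth read as the OD difference 570 minus 630 nm (blue-to-pink change).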
(In general: The colour change of resazurin is a common sign of viable cells or microbes.)

Experiment [7] concerns Mycobacterium bovis BCG str. Pasteur 1173P2. The experiment is described as follows: Antimycobacterial activity against Mycobacterium bovis BCG 1173P2 at 25 ug/mL after 8 days by resazurin reduction assay. In kind it is functional. In outline:
as §2

Experiment [8] concerns the target T3, Thymidylate kinase (Homo sapiens). The experiment is described as follows: Competitive inhibition of human TMPK at 0.05 mM by Lineweaver-Burk analysis. In outline: as §1

One may read the Ki as a dissociation constant, usually derived from enzyme kinetics or from competition with a known ligand. A low value points to higher affinity. Broadly, the inhibition is the drop in the measured response relative to a control, in per cent. What is called MIC99 is an inhibitory concentration at the 99% level, which refers to growth in some studies and to a panel of isolates in others. High values mean lower susceptibility, low ones higher susceptibility.

SMILES strings stand for the structures. Converted amounts (≈) assume the structure as drawn. The source made the active and inactive calls. No cut-off for these calls is given here. Some results are limits rather than exact numbers.

With `Cc1cn([C@H]2C[C@H](N=[N+]=[N-])[C@@H](CO)O2)c(=O)[nH]c1=S`, the Ki on Thymidylate kinase [1] was ≥ 100 µM.

Compound `Cc1cn([C@H]2C[C@H](Nc3nnnn3-c3ccc(Cl)c(C(F)(F)F)c3)[C@@H](CO)O2)c(=O)[nH]c1=O` displayed a Ki at Thymidylate kinase [1] of 45 µM.

For the compound `Cc1cn([C@H]2C[C@H](NC(=O)Nc3ccc(Cl)c(C(F)(F)F)c3)[C@@H](CO)O2)c(=O)[nH]c1=O`, the Ki on Thymidylate kinase [2] came out at 95 µM; on Thymidylate kinase [1] it was 2.8 µM. Further, the Ratio Ki in experiment [3] was 34. On Thymidylate kinase [1], `Cc1cn([C@@H]2C[C@H](n3cc(-c4ccc(Cl)cc4)nn3)[C@@H](CO)O2)c(=O)[nH]c1=O` displayed a Ki of 35 µM. In other words, the double-digit micromolar range.

`Cc1cn([C@H]2C[C@H](O)[C@@H](Cn3cc(-c4ccc(Cl)cc4)nn3)O2)c(=O)[nH]c1=O`: at Thymidylate kinase [1], the Ki amounted to 201 µM. Regarding `Cc1cn([C@H]2C[C@H](n3cc(Cc4ccccc4)nn3)[C@@H](CO)O2)c(=O)[nH]c1=O`, affinity at Thymidylate kinase [1] was put at a Ki of 2.7 µM. In addition, in experiment [4], the inhibition entry was “inactive”. Besides, the Ratio Ki in experiment [3] was > 100. `Cc1cn([C@@H]2C[C@H](O)[C@@H](CNC(=S)Nc3ccccc3)O2)c(=O)[nH]c1=S`: the inhibition entry in experiment [5] is “inactive”. Further, in experiment [6], the MIC99 was > 100 µg/mL.

On Thymidylate kinase [1], `Cc1cn([C@H]2C[C@H](n3cc(-c4ccc(Cl)cc4)nn3)[C@@H](CO)O2)c(=O)[nH]c1=S` displayed a Ki of 15 µM. Same read-out and setting: the value for `Cc1cn([C@H]2C[C@H](NC(=S)Nc3ccc(Cl)c(C(F)(F)F)c3)[C@@H](CO)O2)c(=O)[nH]c1=O` was 9.9 µM. In turn, `Cc1cn([C@@H]2C[C@H](O)[C@@H](CNC(=S)Nc3ccc(Cl)c(C(F)(F)F)c3)O2)c(=O)[nH]c1=S` returned a Ki at Thymidylate kinase [1] of 0.17 µM. This compound also displayed an inhibition in experiment [7] of 100%. Further, in experiment [8], the inhibition entry was “inactive”. The Ratio Ki in experiment [3] was > 100. Besides, the MIC99 in experiment [6] came out at 25 µg/mL (≈ 50.5 µM). Take `Cc1cn([C@H]2C[C@H](O)[C@@H](CNC(=S)Nc3ccc(Cl)c(C(F)(F)F)c3)O2)c(=O)[nH]c1=O`: the Ki on Thymidylate kinase [1] worked out at 14.5 µM. This lies in the double-digit micromolar range. The compound `Cc1cn([C@H]2C[C@H](n3nnnc3NCc3ccccc3)[C@@H](CO)O2)c(=O)[nH]c1=O` showed a Ki at Thymidylate kinase [1] of 2.3 µM. In addition, the inhibition entry in experiment [4] is “inactive”. The Ratio Ki in experiment [3] was > 100. In the case of `Cc1cn([C@H]2C[C@H](n3cc(-c4ccc(Cl)cc4)nn3)[C@@H](CO)O2)c(=O)[nH]c1=O`, at Thymidylate kinase [1], the Ki came out at 2.1 µM.

`Cc1cn([C@H]2C[C@H](n3cc(-c4ccccc4)nn3)[C@@H](CO)O2)c(=O)[nH]c1=O` displayed a Ki on Thymidylate kinase [1] of 4.2 µM. Same read-out and setting: the value for `Cc1cn([C@@H]2C[C@H](O)[C@@H](Cn3cc(-c4ccc(Cl)cc4)nn3)O2)c(=O)[nH]c1=O` was 9 µM; that for `Cc1cn([C@H]2C[C@H](O)[C@@H](CNc3nnnn3-c3ccc(Cl)c(C(F)(F)F)c3)O2)c(=O)[nH]c1=O` was 73 µM. On to `Cc1cn([C@@H]2C[C@H](N=[N+]=[N-])[C@@H](CO)O2)c(=O)[nH]c1=O`, for which the Ki on Thymidylate kinase [1] worked out at 6 µM.
